Bioassay records (PubChem)
Many of the other results were omitted from the sample, so hits are more common in it than they were.
V-ATPase pHluor = regulators of yeast V-ATPase proton pumping, primary screen, pHLuorin cytosolic pH fluorescence; S. cerevisiae; response, % at 10 µM; 350,000 tested, 0.37% active; in the data active = response mostly above about 7.3%, no sharp cut-off; inactive = mostly below about 5.4%; note: actives read high
Cl transport mod = KCC2 cotransporter modulators, thallium flux, primary screen, cell-based, HEK293 KCC2, FluoZin-2 fluorescence, MLSMR. Solute carrier family 12 member 5 (Homo sapiens), Q9H2X9. KCC2 cells, thallium flux FluoZin-2 fluorescence. 190,000 tested, 2.2% active. AID 1456, 2008. B-score of Tl+ flux slope (higher = more flux/activation; lower = inhibition) at 10 µM;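 active = thallium flux slope and its plate-corrected score both differing from the plate sample mean at a set confidence after two filtering rounds, in either direction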;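 note: slope of fluorescence scaled to starting intensity during 10 to 20 s after thallium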
ABCB6 inh MLPCN = ABCB6 transporter inhibitors, primary screen, K562-ABCB6 cells, flow cytometry, MLPCN library | ATP-binding cassette sub-family B member 6 (Homo sapiens), Q9NP58 | K562-ABCB6 porphyrin accumulation, 1 h; stronger effect = lower value | fluorescence ratio to DMSO, % at 10 µM | 360,000 tested, 0.19% active | AID 602162, 2011;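 active = fluorescence ratio to DMSO below 75%, the collection mean minus 3 SD; inconclusive = too few cells collected in the well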;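 note: signal is porphyrin accumulated inside mitochondria; 100% equals median channel fluorescence of DMSO control wells; lower ratio means ABCB6 inhibition with less porphyrin fluorescence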
Dynein transport = inhibitors of GR-EGFP nuclear translocation, primary screen, dynein cargo transport inhibitor project, imaging, high-content, 3617.4 mouse cells; z-score, hits read low; AID 1381, 2008; test concentration mostly 20 µM; stimulated with dexamethasone, 1 µM; stronger effect = lower value; 220,000 tested, 0.47% active;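 active = plate z-score of nuclear minus cytoplasmic receptor signal below a set negative limit, without overly bright fluorescence or cell loss, cut at about -3.5 in these data, passing the limit was not always enough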;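 note: z-score of nuclear minus cytoplasmic ring GR-EGFP intensity difference per well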
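medium = tetracycline-free induction medium containing charcoal-stripped FBS | also added = 1.0 µM final dexamethasone stimulus | schedule = 48 h induction, 1 h compound, 30 min dex at 37 °C | technique = fixed, Hoechst-stained cells imaged at 10x for EGFP | measure = GR-EGFP nuclear translocation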
p-CIP stab down = p/CIP-EGFP fusion destabilizers, primary screen, fluorescence, F442A cells. decrease of EGFP signal, % at 10 µM. 290,000 tested, 0.01% active. 16 h;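 active = EGFP signal decrease of at least 30% at 10 µM or well 3 SD below plate mean, unless failing retest; inactive = the rest, including hits failing retest or dose response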
Dynein inh conf = dynein cargo transport inhibitors, GR-EGFP translocation, confirmation, imaging, high-content imaging, GR-EGFP cells | shares compounds with Dynein transport | 3617.4 GR-EGFP nuclear translocation imaging, dexamethasone-induced | calls only at 20 µM | 1,000 tested, 69% active | AID 463116, 2010;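 active = inhibition of receptor movement into the nucleus at or above a set limit in both runs, with normal cell brightness and cell count; inconclusive = limit reached in only one run, brightness and count normal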;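 note: dexamethasone at 1 µM final in well for 30 min; nuclear minus cytoplasmic GR-EGFP mean intensity difference in channel 2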
Numbers without * were called inactive.

For COc1ccc(NC(=O)CN2CC(c3ccccc3)CC2=O)cc1OC (stereo not drawn) the results were V-ATPase pHluor -0.7, Cl transport mod -0.197, ABCB6 inh MLPCN 97.0, Dynein transport -0.351 and p-CIP stab down -18.9.
O=C(NNC(=O)c1ccc(S(=O)(=O)N2CCCC2)cc1)c1ccc(Br)cc1 was read as V-ATPase pHluor 0.3 and ABCB6 inh MLPCN 99.0.
`Cc1ccc(Cn2cc(/C=N/Nc3ccc([N+](=O)[O-])cn3)c3ccccc32)cc1` gave V-ATPase pHluor -2.3, Cl transport mod -1.83, ABCB6 inh MLPCN 341.0, Dynein transport -4.6, p-CIP stab down -47.6 and Dynein inh conf active.
`Cc1ccc([N+](=O)[O-])cc1NC(=S)NC(=O)c1c(Cl)cnn1C` gave V-ATPase pHluor 0.2, ABCB6 inh MLPCN 98.0 and p-CIP stab down 4.7.
Screening Cc1c(N=C2C=C(Br)C(=O)C(Br)=C2)c(=O)n(-c2ccccc2)n1C returned V-ATPase pHluor -0.5, Cl transport mod -0.179, ABCB6 inh MLPCN 98.0, Dynein transport -0.0422 and p-CIP stab down -3.1.
Screening C=CCSc1nnc(C)c(/C=C/Nc2ccc(Cl)cc2)n1 returned V-ATPase pHluor 3.9, Cl transport mod -0.79, ABCB6 inh MLPCN 173.0, Dynein transport -7.75, p-CIP stab down -14.3 and Dynein inh conf active.
`CC(CC(=O)Nc1ccc2c(c1)c(=O)n(C)n2Cc1ccc(F)cc1)c1ccccc1` (stereo not drawn) gave ABCB6 inh MLPCN 102.0.
Nc1c(C(=O)C2CC2)sc2nc(-c3ccccc3)cc(C(F)(F)F)c12 was read as V-ATPase pHluor 0.3, Cl transport mod -0.547, ABCB6 inh MLPCN 623.0, Dynein transport -6.14, p-CIP stab down -8.5 and Dynein inh conf inactive.
For Cc1ccc(N2C(=O)CC(Sc3ncn[nH]3)C2=O)cc1C (stereo not drawn) the results were V-ATPase pHluor 5.6, ABCB6 inh MLPCN 97.0, Dynein transport -5.96*, p-CIP stab down -9.0 and Dynein inh conf inactive.
`CCNC(=O)C1(C)CCCN(C(=O)c2cc(C)nn2C(C)(C)C)C1` (stereo not drawn) gave ABCB6 inh MLPCN 98.0.
Screening CON(C)C(=O)CC(CN(Cc1ccccc1)C(=O)OC(C)(C)C)c1ccc(Cl)cc1 (stereo not drawn) returned V-ATPase pHluor -3.9 and ABCB6 inh MLPCN 101.0.
COCCCNC(=O)c1ccc2c3c(onc13)-c1ccccc1C2=O was read as V-ATPase pHluor 7.3, Cl transport mod inactive, ABCB6 inh MLPCN 129.0, Dynein transport -4.88*, p-CIP stab down -2.4 and Dynein inh conf active.
For CC(C)C(=O)Nc1nc2cc3c(cc2s1)OCO3 the results were V-ATPase pHluor 2.2, ABCB6 inh MLPCN 95.0, Dynein transport -0.353 and p-CIP stab down -4.2.
`CCN(CC)C(=O)CSc1n[nH]c(=O)n1CCc1ccccc1` gave V-ATPase pHluor -2.1, ABCB6 inh MLPCN 97.0 and p-CIP stab down -11.7.
`CCC(=O)N1CCN(c2ccc(NC(=O)c3ccc([N+](=O)[O-])o3)cc2Cl)CC1` gave V-ATPase pHluor -3.2, Cl transport mod -0.0146, ABCB6 inh MLPCN 103.0, Dynein transport -4.98*, p-CIP stab down -0.7 and Dynein inh conf active.
For O=C1/C(=C/c2ccccc2[N+](=O)[O-])COc2ccccc21 the results were V-ATPase pHluor 0.8, Cl transport mod -1.3, ABCB6 inh MLPCN 100.0, Dynein transport -5.72*, p-CIP stab down -19.8 and Dynein inh conf active.
`O=S(=O)(c1ccccc1)c1ncc(C(F)(F)F)cc1Cl` gave V-ATPase pHluor 0.8, Cl transport mod 0.422, ABCB6 inh MLPCN 94.0, Dynein transport -6.39*, p-CIP stab down 10.7 and Dynein inh conf active.
`CCOc1cc(C=C(C(=O)OC)C(=O)OC)ccc1OCc1ccc([N+](=O)[O-])cc1` gave V-ATPase pHluor 2.5, Cl transport mod 1.11, ABCB6 inh MLPCN 94.0, Dynein transport -5.7*, p-CIP stab down -8.9 and Dynein inh conf active.
`Cc1ccc(S(=O)(=O)N(C)CC(=O)N2CCN(Cc3ccccc3)CC2)cc1` gave V-ATPase pHluor -5.5, ABCB6 inh MLPCN 103.0 and p-CIP stab down -7.9.
COC(=O)C1=C(C)N(Cc2ccc(C)cc2)C(=O)/C1=C\c1cc(OC)c(OC)c(OC)c1 was read as V-ATPase pHluor -4.2, Cl transport mod -0.735, ABCB6 inh MLPCN 102.0, Dynein transport -3.5*, p-CIP stab down 4.5 and Dynein inh conf active.
CCCCCNC(=O)C(C#N)c1nc2ccccc2nc1N1CCCC1 (stereo not drawn) was read as V-ATPase pHluor -3.3, Cl transport mod inactive, ABCB6 inh MLPCN 134.0, Dynein transport -0.313 and p-CIP stab down -17.3.
`Cc1c(N=C2C=CC(=O)c3ccccc32)c(=O)n(-c2ccccc2)n1C` gave V-ATPase pHluor 1.9, Cl transport mod -1.12, ABCB6 inh MLPCN 104.0, Dynein transport -4.67*, p-CIP stab down -11.9 and Dynein inh conf active.
`O=C(NC1CCCCC1)C(c1cccnc1)N(C(=O)CCl)c1cccc(Cl)c1` (stereo not drawn) gave V-ATPase pHluor 5.8, Cl transport mod -0.152, ABCB6 inh MLPCN 101.0, Dynein transport -4.25*, p-CIP stab down -1.1 and Dynein inh conf active.
`COc1ccccc1NC(=O)CC12CC3CC(CC(Br)(C3)C1)C2` gave V-ATPase pHluor -3.9, ABCB6 inh MLPCN 97.0 and p-CIP stab down -16.4.
Screening CS(=O)(=O)N(CC(=O)N/N=C/c1cccc2c1OCCO2)c1ccccc1Br returned V-ATPase pHluor 0.0, Cl transport mod 0.0353, ABCB6 inh MLPCN 109.0, Dynein transport -0.247 and p-CIP stab down -5.0.
Screening CC(C)(C)NC(=O)C1(C)CCC(=O)N1CCCn1ccnc1 (stereo not drawn) returned ABCB6 inh MLPCN 100.0.
`COc1cccc(CNC(=O)[C@@H]2CCCN2)c1` gave ABCB6 inh MLPCN 101.0.
For CC(C)(C)NC(=O)c1nc2nc(-c3ccccc3)cc(C(F)(F)F)n2n1 the results were V-ATPase pHluor 0.6, Cl transport mod -0.0937, ABCB6 inh MLPCN 99.0, Dynein transport -0.501 and p-CIP stab down 3.5.
For CC(=O)Nc1ccc(OCC(O)Cn2cncn2)cc1 (stereo not drawn) the results were V-ATPase pHluor 1.4, ABCB6 inh MLPCN 98.0 and p-CIP stab down -3.2.
